# Tests used:
# Assay type in all cases: protein assay
# Bcl-xL/BAK = Bcl-xL/BAK (Homo sapiens, UniProt Q07817); test: Inhibition of GST-tagged […]/FITC-conjugated Bak interaction by fluorescence polarisation assay
# [1] = target: Bcl-xL/BH3-interacting domain death agonist (Homo sapiens, UniProt Q07817); test: Inhibition of GST-tagged Bcl-xl/FITC-conjugated Bid interaction by fluorescence polarisation assay
# [2] = target: Bcl-xL/Bcl-2-like protein 11 (Homo sapiens, UniProt Q07817); test: Inhibition of GST-tagged Bcl-xl/FITC-conjugated Bim interaction by fluorescence polarisation assay
# Bcl-xL/Bcl-2-like protein 11, sequence (Q07817 whole entry): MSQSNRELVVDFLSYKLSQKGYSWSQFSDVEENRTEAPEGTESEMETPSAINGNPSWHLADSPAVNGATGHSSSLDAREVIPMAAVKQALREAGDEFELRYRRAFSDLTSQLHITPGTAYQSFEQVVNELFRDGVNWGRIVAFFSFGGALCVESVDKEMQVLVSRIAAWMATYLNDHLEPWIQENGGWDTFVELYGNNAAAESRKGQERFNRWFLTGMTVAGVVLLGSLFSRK
# Bcl-xL/Bcl-2-like protein 11, sequence (O43521 whole entry, further chain): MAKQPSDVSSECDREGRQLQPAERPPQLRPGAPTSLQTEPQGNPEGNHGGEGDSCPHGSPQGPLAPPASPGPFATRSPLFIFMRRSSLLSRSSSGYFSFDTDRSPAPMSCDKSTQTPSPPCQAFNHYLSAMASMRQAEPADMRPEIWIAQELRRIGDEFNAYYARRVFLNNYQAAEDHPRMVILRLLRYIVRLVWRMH
# Bcl-xL/BAX = Bcl-xL/BAX (Homo sapiens, UniProt Q07812+Q07817); test: Inhibition of GST-tagged Bcl-xl/FITC-conjugated Bax interaction by fluorescence polarisation assay
# Bcl-xL/BAX, sequence (Q07817 whole entry): as the sequence (Q07817 whole entry) above
# Bcl-xL/BAX, sequence (Q07812 whole entry): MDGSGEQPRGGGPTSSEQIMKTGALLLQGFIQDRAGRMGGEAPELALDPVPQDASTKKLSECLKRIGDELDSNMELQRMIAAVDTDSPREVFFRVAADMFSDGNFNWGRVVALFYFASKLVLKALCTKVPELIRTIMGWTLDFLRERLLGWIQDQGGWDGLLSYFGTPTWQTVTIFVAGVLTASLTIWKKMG
# [3] = target: Bcl-xL/Bcl-2-binding component 3 (Homo sapiens, UniProt Q07817+Q9BXH1); test: Inhibition of GST-tagged Bcl-xl/FITC-conjugated PUMA interaction by fluorescence polarisation assay
# Bcl-xL/Bcl-2-binding component 3, sequence (Q07817 whole entry): as the sequence (Q07817 whole entry) above
# Bcl-xL/Bcl-2-binding component 3, sequence (Q9BXH1 whole entry): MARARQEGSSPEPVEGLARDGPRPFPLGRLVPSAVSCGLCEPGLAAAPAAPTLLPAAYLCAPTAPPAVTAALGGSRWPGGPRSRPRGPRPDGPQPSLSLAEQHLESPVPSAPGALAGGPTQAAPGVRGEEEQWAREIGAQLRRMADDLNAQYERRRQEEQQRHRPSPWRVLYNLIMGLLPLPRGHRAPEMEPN
# [4] = target: Apoptosis regulator BAX/Bcl-2-related protein A1 (Homo sapiens, UniProt Q07812+Q16548); test: Inhibition of GST-tagged Bfl-1/FITC-conjugated Bax interaction by fluorescence polarisation assay
# Apoptosis regulator BAX/Bcl-2-related protein A1, sequence (Q07812 whole entry, the tested form may be a part): as the sequence (Q07812 whole entry) above
# Apoptosis regulator BAX/Bcl-2-related protein A1, sequence (Q16548 whole entry, the tested form may be a part): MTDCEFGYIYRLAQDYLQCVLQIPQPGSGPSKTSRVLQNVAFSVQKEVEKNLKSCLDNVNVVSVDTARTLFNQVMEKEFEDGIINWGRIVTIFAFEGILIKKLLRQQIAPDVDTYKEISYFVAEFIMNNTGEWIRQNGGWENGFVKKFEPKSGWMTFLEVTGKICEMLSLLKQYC
# In short: (§1)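 Recombinant GST-fused anti-apoptotic protein (Bcl-xl, Bcl-2, Bfl-1 or Mcl-1, each lacking its C-terminal tail) at 100 nM, incubated in the dark with 15 nM N-terminally FITC-labelled BH3 peptide (Bak, Bax, Bid or Bim) and a range of compound concentrations. Fluorescence polarisation was read, and IC50 was derived from the concentration-response curve.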
# [5] = target: Apoptosis regulator BAX/Bcl-2 (Homo sapiens, UniProt P10415+Q07812); test: Inhibition of GST-tagged Bcl-2/FITC-conjugated Bax interaction by fluorescence polarisation assay; in short: as §1
# Apoptosis regulator BAX/Bcl-2, sequence (P10415 whole entry): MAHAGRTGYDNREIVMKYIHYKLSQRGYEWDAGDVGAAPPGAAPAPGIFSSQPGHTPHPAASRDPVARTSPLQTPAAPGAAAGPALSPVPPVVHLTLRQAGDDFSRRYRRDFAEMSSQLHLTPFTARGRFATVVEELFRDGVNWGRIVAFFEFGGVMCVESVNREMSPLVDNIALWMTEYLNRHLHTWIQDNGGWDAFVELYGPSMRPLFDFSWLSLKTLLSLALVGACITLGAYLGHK
# Apoptosis regulator BAX/Bcl-2, sequence (Q07812 whole entry): as the sequence (Q07812 whole entry) above
# [6] = target: Apoptosis regulator BAX/Induced myeloid leukemia cell differentiation protein Mcl-1 (Homo sapiens, UniProt Q07812+Q07820); test: Inhibition of GST-tagged Mcl-1/FITC-conjugated Bax interaction by fluorescence polarisation assay; in short: as §1
# Apoptosis regulator BAX/Induced myeloid leukemia cell differentiation protein Mcl-1, sequence (Q07820 whole entry): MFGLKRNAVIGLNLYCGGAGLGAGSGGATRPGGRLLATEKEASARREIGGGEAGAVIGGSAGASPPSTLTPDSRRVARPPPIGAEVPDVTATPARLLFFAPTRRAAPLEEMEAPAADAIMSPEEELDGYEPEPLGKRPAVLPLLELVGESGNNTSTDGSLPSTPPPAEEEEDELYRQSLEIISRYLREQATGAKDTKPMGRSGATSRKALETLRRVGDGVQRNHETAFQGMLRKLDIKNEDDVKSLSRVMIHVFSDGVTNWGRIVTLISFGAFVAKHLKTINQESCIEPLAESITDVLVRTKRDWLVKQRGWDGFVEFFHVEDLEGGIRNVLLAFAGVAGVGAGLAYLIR
# Apoptosis regulator BAX/Induced myeloid leukemia cell differentiation protein Mcl-1, sequence (Q07812 whole entry): as the sequence (Q07812 whole entry) above
# Bcl-xL/BH3-interacting domain death agonist, sequence (Q07817 whole entry, the tested form may be a part): as the sequence (Q07817 whole entry) above
# Bcl-xL/BH3-interacting domain death agonist, sequence (P55957 whole entry, further chain, the tested form may be a part): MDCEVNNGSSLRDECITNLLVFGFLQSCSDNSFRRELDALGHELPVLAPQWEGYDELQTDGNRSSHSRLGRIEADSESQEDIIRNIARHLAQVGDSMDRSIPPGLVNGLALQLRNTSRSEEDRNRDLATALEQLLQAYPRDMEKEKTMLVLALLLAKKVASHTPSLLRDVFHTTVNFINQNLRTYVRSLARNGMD
# Bcl-xL/BAK, sequence (Q07817 whole entry, the tested form may be a part): as the sequence (Q07817 whole entry) above
# Bcl-xL/BAK, sequence (Q16611 whole entry, further chain, the tested form may be a part): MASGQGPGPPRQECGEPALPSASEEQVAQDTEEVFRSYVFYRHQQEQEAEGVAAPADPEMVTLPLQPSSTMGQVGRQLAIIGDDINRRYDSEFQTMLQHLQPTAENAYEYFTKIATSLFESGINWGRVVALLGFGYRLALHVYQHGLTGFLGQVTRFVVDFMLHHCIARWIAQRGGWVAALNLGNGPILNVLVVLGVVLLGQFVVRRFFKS
IC50 (Bcl-xL/BAK) [µM],IC50 [2] [µM],IC50 (Bcl-xL/BAX) [µM],IC50 [3] [µM],IC50 [4] [µM],IC50 [5] [µM],IC50 [6] [µM],SMILES,IC50 [1] [µM]
74,47,243,54,–,–,–,CCOc1nc2ccccc2cc1-c1cc(C(C)C)c2cc(-c3cc(C(C)C)c4ccc(OC)nc4c3)c(OC)nc2c1,21
> 1000,29,> 1000,> 1000,–,–,–,COc1ccc2c(CC(C)C)cc(-c3cc4c(C(C)C)cccc4nc3OC)cc2n1,> 1000
25,92.5,26,42,68,43,45.5,CCC(C)c1cc(-c2cc3c(CC(C)C)cc(-c4cc5c(C(C)C)cccc5nc4OC)cc3nc2OC)cc2nc(OC)ccc12 (racemic),27
